Results as given in ChEMBL document CHEMBL1124352, “Oral hypoglycemic agents. Discovery and structure-activity relationships of phenacylimidazolium halides” (1989).

Key:
Mus musculus [1] = experiment: Percent blood glucose level in mice 4 hours after peroral administration of compound (100 mg/kg); type: functional
Procedure, shortened: (§1)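 Viable yellow obese diabetic mice, six per group, gavaged with 100 mg/kg in saline-2% Emulphor; six vehicle-gavaged controls. Tail blood taken before dosing and at 2 and 4 h. Glucose measured by glucose oxidase method on an autoanalyzer. Values expressed as percent of zero time, mean ±SE of six mice. Significance versus controls by Student's t test, p < 0.05.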

Mus musculus [2] = experiment: Percent blood glucose level in mice 2 hours after peroral administration of compound (100 mg/kg); type: functional; procedure, shortened: as §1

In the case of `Cc1cc[n+](CC(=O)c2ccccc2)cc1.[Br-]`, the Blood glucose (Mus musculus [1]) is reported as 103% and the Blood glucose (Mus musculus [2]) is reported as 105%.

`Cn1cc[n+](CC(=O)c2ccc(C#N)cc2)c1.[Br-]` was tested, and the Blood glucose (Mus musculus [1]) was 106% and the Blood glucose (Mus musculus [2]) was 105%.

With `Cn1cc[n+](CC(=O)c2cccc(C(F)(F)F)c2)c1.[I-]` the Blood glucose (Mus musculus [1]) was 97% and the Blood glucose (Mus musculus [2]) was 95%.

`Cc1ccc(C(=O)Cn2ccc[n+]2C)cc1.[Br-]` gave a Blood glucose (Mus musculus [1]) of 82% and a Blood glucose (Mus musculus [2]) of 83%.

`Cn1cc[n+](C(C)(C)C(=O)c2ccccc2)c1.[Br-]` was tested, and the Blood glucose (Mus musculus [1]) was 113% and the Blood glucose (Mus musculus [2]) was 104%.

In the case of `Cc1n(C)cc[n+]1CC(=O)c1ccccc1.[Cl-]`, the Blood glucose (Mus musculus [1]) is reported as 81% and the Blood glucose (Mus musculus [2]) is reported as 90%.

`COc1ccc(C(=O)C[n+]2ccn(C)c2)cc1.[Br-]` gave a Blood glucose (Mus musculus [1]) of 77% and a Blood glucose (Mus musculus [2]) of 70%.

Work on `Cn1cc[n+](CC(=O)c2ccco2)c1.[Br-]` yielded a Blood glucose (Mus musculus [1]) of 92% and a Blood glucose (Mus musculus [2]) of 72%.

`COc1cccc(C(=O)Cn2ccn(C)c2=O)c1` gave a Blood glucose (Mus musculus [1]) of 103% and a Blood glucose (Mus musculus [2]) of 101%.

In the case of `COc1ccc(C(=O)C[n+]2ccn(C)c2)cc1OC.[Br-]`, the Blood glucose (Mus musculus [1]) is reported as 81% and the Blood glucose (Mus musculus [2]) is reported as 86%.

`CC(=O)C[n+]1ccn(-c2ccccc2)c1.[Cl-]` gave a Blood glucose (Mus musculus [1]) of 109% and a Blood glucose (Mus musculus [2]) of 105%.

`COc1cccc(C(=O)C[n+]2ccsc2)c1.[Br-]` was tested, and the Blood glucose (Mus musculus [1]) was 123% and the Blood glucose (Mus musculus [2]) was 105%.

Work on `CCCn1cc[n+](CC(=O)c2ccccc2)c1.[Cl-]` yielded a Blood glucose (Mus musculus [1]) of 79% and a Blood glucose (Mus musculus [2]) of 79%.

In the case of `Cn1cc[n+](CC(=O)c2ccccc2F)c1.[Br-]`, the Blood glucose (Mus musculus [1]) is reported as 99% and the Blood glucose (Mus musculus [2]) is reported as 91%.

In the case of `Cc1ccc(C(=O)C[n+]2cn(C)c(-c3ccccc3)c2-c2ccccc2)cc1.[Br-]`, the Blood glucose (Mus musculus [1]) is reported as 105% and the Blood glucose (Mus musculus [2]) is reported as 102%.

`Cn1cc[n+](CC(=O)c2ccc(C(N)=O)cc2)c1.[Br-]` showed a Blood glucose (Mus musculus [1]) of 95% and a Blood glucose (Mus musculus [2]) of 100%.

`Cc1ccc(C(=O)C[n+]2ccncc2)cc1.[Br-]` was tested, and the Blood glucose (Mus musculus [1]) was 112% and the Blood glucose (Mus musculus [2]) was 122%.

Molecule `Cc1ccc(C(=O)C[n+]2cc3ccccc3cn2)cc1.[Br-]` has a Blood glucose (Mus musculus [1]) of 108% and a Blood glucose (Mus musculus [2]) of 115%.

Molecule `CCOc1cccc(C(=O)C[n+]2ccn(C)c2)c1.[Br-]` has a Blood glucose (Mus musculus [1]) of 64% and a Blood glucose (Mus musculus [2]) of 63%.

In the case of `COc1cccc(C(=O)C[n+]2ccn(C(C)C)c2)c1.[Br-]`, the Blood glucose (Mus musculus [1]) is reported as 83% and the Blood glucose (Mus musculus [2]) is reported as 79%.

`C[n+]1ccn(CC(=O)c2ccccc2)c1.[Br-]` showed a Blood glucose (Mus musculus [1]) of 71% and a Blood glucose (Mus musculus [2]) of 74%.

In the case of `COc1cccc(C(=O)C[N+]2=CN(C)CC2)c1.[Br-]`, the Blood glucose (Mus musculus [1]) is reported as 97% and the Blood glucose (Mus musculus [2]) is reported as 81%.

`Cn1cc[n+](C(C(=O)c2ccccc2)c2ccccc2)c1.[Cl-]` (stereo not drawn) showed a Blood glucose (Mus musculus [1]) of 83% and a Blood glucose (Mus musculus [2]) of 94%.

For `Br.O=C(Cn1ccnc1)c1ccccc1`, the Blood glucose (Mus musculus [1]) was 90% and the Blood glucose (Mus musculus [2]) was 103%.

Work on `Cc1ccc(C(=O)C[n+]2ccn(C)c2)cc1.[Br-]` yielded a Blood glucose (Mus musculus [1]) of 53% and a Blood glucose (Mus musculus [2]) of 57%.

In the case of `COc1cc(OC)cc(C(=O)C[n+]2ccoc2)c1.[Br-]`, the Blood glucose (Mus musculus [1]) is reported as 97% and the Blood glucose (Mus musculus [2]) is reported as 95%.

`Cc1ccccc1C(=O)C[n+]1ccn(C)c1.[Br-]` showed a Blood glucose (Mus musculus [1]) of 87% and a Blood glucose (Mus musculus [2]) of 80%.

With `Cn1cc[n+](CC(=O)c2cccc3ccccc23)c1.[Br-]` the Blood glucose (Mus musculus [1]) was 110% and the Blood glucose (Mus musculus [2]) was 90%.

Work on `CC(=O)Nc1cccc(C(=O)C[n+]2ccn(C)c2)c1.[Br-]` yielded a Blood glucose (Mus musculus [1]) of 109% and a Blood glucose (Mus musculus [2]) of 100%.

For `Cc1ccc(C(=O)C[n+]2ccn(C)c2)c(C)c1.[Br-]`, the Blood glucose (Mus musculus [1]) was 79% and the Blood glucose (Mus musculus [2]) was 62%.

`Cn1cc[n+](CC(=O)c2ccc3ccccc3c2)c1.[Br-]` gave a Blood glucose (Mus musculus [1]) of 99% and a Blood glucose (Mus musculus [2]) of 89%.

`Cn1cc[n+](CC(=O)c2ccc(-c3ccccc3)cc2)c1.[Br-]` showed a Blood glucose (Mus musculus [1]) of 103% and a Blood glucose (Mus musculus [2]) of 103%.

With `Cc1cc(C)c(C(=O)C[n+]2ccn(C)c2)c(C)c1.[Br-]` the Blood glucose (Mus musculus [1]) was 97% and the Blood glucose (Mus musculus [2]) was 94%.

Work on `COc1cccc(C(O)C[n+]2ccn(C)c2)c1.[I-]` (stereo not drawn) yielded a Blood glucose (Mus musculus [1]) of 103% and a Blood glucose (Mus musculus [2]) of 106%.

For `CO/N=C(/C[n+]1ccn(C)c1)c1ccc(C)cc1.[I-]`, the Blood glucose (Mus musculus [1]) was 81% and the Blood glucose (Mus musculus [2]) was 86%.

`COC(=O)Cn1cc[n+](CC(=O)c2ccccc2)c1.[Br-]` gave a Blood glucose (Mus musculus [1]) of 84% and a Blood glucose (Mus musculus [2]) of 89%.

Work on `Cn1cc[n+](CC(=O)c2cccc(Cl)c2)c1.[Br-]` yielded a Blood glucose (Mus musculus [1]) of 112% and a Blood glucose (Mus musculus [2]) of 107%.

Molecule `Cn1cc[n+](CC(=O)c2ccc(Cl)cc2)c1.[Br-]` has a Blood glucose (Mus musculus [1]) of 93% and a Blood glucose (Mus musculus [2]) of 94%.

Molecule `COc1cccc(C(=O)C[n+]2ccn(C)c2SC(C)C)c1.[Br-]` has a Blood glucose (Mus musculus [1]) of 121% and a Blood glucose (Mus musculus [2]) of 101%.

`CC(C(=O)c1ccccc1)[n+]1ccn(C)c1.[Br-]` (stereo not drawn) was tested, and the Blood glucose (Mus musculus [1]) was 61% and the Blood glucose (Mus musculus [2]) was 70%.

For `COc1cccc(C(=O)C[n+]2ccn(C)c2)c1OC.[Br-]`, the Blood glucose (Mus musculus [1]) was 88% and the Blood glucose (Mus musculus [2]) was 83%.

With `COc1cc(OC)cc(C(=O)C[n+]2ccn(C)c2)c1.[Br-]` the Blood glucose (Mus musculus [1]) was 69% and the Blood glucose (Mus musculus [2]) was 83%.

`Cc1cccc(C(=O)C[n+]2ccn(C)c2)c1.[Br-]` gave a Blood glucose (Mus musculus [1]) of 73% and a Blood glucose (Mus musculus [2]) of 78%.

Work on `Cc1ccc(C(=O)C[n+]2ccccn2)cc1.[Br-]` yielded a Blood glucose (Mus musculus [1]) of 111% and a Blood glucose (Mus musculus [2]) of 105%.

In the case of `COc1cccc(C(=O)Cn2ccnc2)c1`, the Blood glucose (Mus musculus [1]) is reported as 121% and the Blood glucose (Mus musculus [2]) is reported as 110%.

Work on `Cn1cc[n+](CC(=O)c2ccc(O)c(O)c2)c1.[Cl-]` yielded a Blood glucose (Mus musculus [1]) of 107% and a Blood glucose (Mus musculus [2]) of 108%.

Molecule `Cn1cc[n+](CC(=O)c2ccc(Cl)c(Cl)c2)c1.[Br-]` has a Blood glucose (Mus musculus [1]) of 79% and a Blood glucose (Mus musculus [2]) of 94%.

`COc1ccccc1C(=O)C[n+]1ccn(C)c1.[Br-]` showed a Blood glucose (Mus musculus [1]) of 97% and a Blood glucose (Mus musculus [2]) of 90%.

With `COc1cccc(C(=O)C[n+]2ccn(C)c2)c1.[Br-]` the Blood glucose (Mus musculus [1]) was 72% and the Blood glucose (Mus musculus [2]) was 58%.

Work on `Cc1ccc(S(=O)(=O)[O-])cc1.Cn1cc[n+](CC(=O)c2cccc(O)c2)c1` yielded a Blood glucose (Mus musculus [1]) of 87% and a Blood glucose (Mus musculus [2]) of 93%.

`CCCOc1cccc(C(=O)C[n+]2ccn(C)c2)c1.[Br-]` gave a Blood glucose (Mus musculus [1]) of 72% and a Blood glucose (Mus musculus [2]) of 63%.

`Cc1ccc(C(=O)C[n+]2ccn(C)c2)cc1C.[Br-]` gave a Blood glucose (Mus musculus [1]) of 95% and a Blood glucose (Mus musculus [2]) of 83%.

In the case of `COc1cccc(C(=O)Cn2ccn(C)c2=S)c1`, the Blood glucose (Mus musculus [1]) is reported as 80% and the Blood glucose (Mus musculus [2]) is reported as 99%.

With `COc1cccc(C(=O)C[n+]2ccn(-c3ccccc3)c2)c1.[Br-]` the Blood glucose (Mus musculus [1]) was 91% and the Blood glucose (Mus musculus [2]) was 96%.

Work on `COc1cccc(C(=O)CC[n+]2ccn(C)c2)c1.[I-]` yielded a Blood glucose (Mus musculus [1]) of 94% and a Blood glucose (Mus musculus [2]) of 91%.

`Cc1ccc(C(=O)C[n+]2csc3ccccc32)cc1.[Br-]` gave a Blood glucose (Mus musculus [1]) of 108% and a Blood glucose (Mus musculus [2]) of 106%.

Work on `CCOc1ccc(C(=O)C[n+]2ccn(C)c2)cc1.[Br-]` yielded a Blood glucose (Mus musculus [1]) of 104% and a Blood glucose (Mus musculus [2]) of 103%.

Molecule `CCc1ccc(C(=O)C[n+]2ccn(C)c2)cc1.[Br-]` has a Blood glucose (Mus musculus [1]) of 88% and a Blood glucose (Mus musculus [2]) of 77%.

For `COc1ccc(OC)c(C(=O)C[n+]2ccn(C)c2)c1.[Br-]`, the Blood glucose (Mus musculus [1]) was 86% and the Blood glucose (Mus musculus [2]) was 78%.
